20 compounds from ChEMBL document CHEMBL1140304, “Design and synthesis of potent inhibitors of plasmepsin I and II: X-ray crystal structure of inhibitor in complex with plasmepsin II” (J Med Chem, 2005) can be followed below.

Experiment [1] concerns Plasmodium falciparum. In words: Percentage inhibition of parasite growth in human erythrocytes at 5 uM. Format: functional. A digest of the protocol:
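Synchronous P. falciparum 3D7 early trophozoites at ~1% haematocrit and 1% parasitaemia, with [3H]hypoxanthine at 10 µCi/mL. Compound (1-5 µM final) or DMSO (max 1% v/v) was added. Cultures ran 30 h at 37 °C in gassed boxes to mature schizonts, then were harvested onto filters for β-counting. Uptake was expressed relative to DMSO controls; four independent experiments.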

The target in experiment [2] is Cathepsin D (Homo sapiens, UniProt P07339). In words: Inhibitory concentration against the human Cathepsin D. A digest of the protocol:
(§1)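 Fluorogenic assay in 100 mM sodium acetate (pH 4.5), 10% glycerol and 0.01% Tween 20, with 3 µM DABCYL/EDANS peptide substrate. Enzymes: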

In experiment [3] the target is Plasmepsin I (Plasmodium falciparum, UniProt P39898). Briefly: Inhibitory concentration against the plasmepsin-1 of Plasmodium falciparum. The procedure, abridged:
as §1

For experiment [4], the target named is Plasmepsin II (Plasmodium falciparum, UniProt P46925). Briefly: Inhibitory concentration against the plasmepsin-2 of Plasmodium falciparum. A digest of the protocol:
as §1

Sequence of Plasmepsin I (P39898 whole entry): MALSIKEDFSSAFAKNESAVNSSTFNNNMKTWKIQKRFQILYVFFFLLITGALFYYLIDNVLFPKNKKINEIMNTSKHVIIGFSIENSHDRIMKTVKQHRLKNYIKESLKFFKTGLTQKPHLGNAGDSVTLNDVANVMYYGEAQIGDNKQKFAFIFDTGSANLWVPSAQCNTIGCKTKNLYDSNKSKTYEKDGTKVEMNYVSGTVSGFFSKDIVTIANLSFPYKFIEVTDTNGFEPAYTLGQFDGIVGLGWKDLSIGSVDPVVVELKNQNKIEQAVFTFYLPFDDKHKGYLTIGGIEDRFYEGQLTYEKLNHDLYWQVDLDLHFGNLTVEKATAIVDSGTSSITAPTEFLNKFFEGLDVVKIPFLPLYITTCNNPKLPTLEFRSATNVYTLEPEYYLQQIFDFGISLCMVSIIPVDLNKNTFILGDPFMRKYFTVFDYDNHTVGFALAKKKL
Sequence of Cathepsin D (P07339 65-162 limits assumed): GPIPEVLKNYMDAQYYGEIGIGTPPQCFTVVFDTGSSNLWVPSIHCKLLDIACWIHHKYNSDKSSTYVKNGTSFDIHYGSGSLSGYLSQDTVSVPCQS
Sequence of Cathepsin D (P07339 169-412 limits assumed): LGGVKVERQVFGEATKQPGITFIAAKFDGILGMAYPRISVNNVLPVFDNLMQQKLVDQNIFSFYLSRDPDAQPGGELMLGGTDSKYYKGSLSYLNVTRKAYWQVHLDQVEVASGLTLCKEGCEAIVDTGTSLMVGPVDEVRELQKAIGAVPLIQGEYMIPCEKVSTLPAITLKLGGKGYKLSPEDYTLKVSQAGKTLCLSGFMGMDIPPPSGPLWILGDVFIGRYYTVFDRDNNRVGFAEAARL
Sequence of Plasmepsin II (P46925 whole entry): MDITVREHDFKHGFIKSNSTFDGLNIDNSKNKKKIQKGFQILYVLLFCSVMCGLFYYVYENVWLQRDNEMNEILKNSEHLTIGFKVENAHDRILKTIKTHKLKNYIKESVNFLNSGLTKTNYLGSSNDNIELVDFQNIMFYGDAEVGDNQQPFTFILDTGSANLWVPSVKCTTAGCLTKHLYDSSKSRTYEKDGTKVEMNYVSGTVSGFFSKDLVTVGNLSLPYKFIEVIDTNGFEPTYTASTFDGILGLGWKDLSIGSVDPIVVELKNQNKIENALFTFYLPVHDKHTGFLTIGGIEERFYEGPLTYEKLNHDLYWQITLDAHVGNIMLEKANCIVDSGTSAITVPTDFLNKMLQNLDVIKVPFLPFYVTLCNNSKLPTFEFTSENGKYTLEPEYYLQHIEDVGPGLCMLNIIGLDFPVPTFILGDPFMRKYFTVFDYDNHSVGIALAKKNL

The compound `O=C(C[C@H](O)[C@H](COCc1ccc(Br)cc1)NC(=O)c1c(F)cc(F)cc1F)NC1CCCCC1` registered an inhibition at 5 µM in experiment [1] of 0%.

On to `CC(C)C[C@H](NC(=O)[C@H](C)NC(=O)C[C@H](O)[C@H](COCc1ccc(Br)cc1)NC(=O)[C@@H](NC(=O)c1ccccn1)C(C)C)C(N)=O`, for which, in experiment [1], the inhibition at 5 µM came out at 51%.

In experiment [1], `CC(C)C[C@H](NC(=O)[C@H](C)NC(=O)C[C@H](O)[C@H](COCc1ccc(Br)cc1)NC(=O)c1c(F)cc(F)cc1F)C(N)=O` yielded an inhibition at 5 µM of 10%.

For the compound `CC(C)C[C@H](NC(=O)[C@H](C)NC(=O)C[C@H](O)[C@H](COCc1ccc(-c2ccc3c(c2)OCO3)cc1)NC(=O)c1c(F)cc(F)cc1F)C(N)=O`, the Ki was 2700 nM in experiment [2], 3.3 nM in experiment [3] and 19 nM in experiment [4].

For `CC(C)C[C@H](NC(=O)[C@H](C)NC(=O)C[C@H](O)[C@H](COCc1cccc(Br)c1)NC(=O)[C@@H](NC(=O)c1ccccn1)C(C)C)C(N)=O`, the Ki in experiment [2] turned out to be 32 nM; in experiment [3], 1 nM; in experiment [4] it was 5.7 nM. Besides, the inhibition at 5 µM in experiment [1] turned out to be 55%.

As for `COc1cccc(CCNC(=O)C[C@H](O)[C@H](COCc2ccc(-c3ccccc3)cc2)NC(=O)c2c(F)cc(F)cc2F)c1`, the Ki is > 5900 nM in experiment [2], 116 nM in experiment [3] and 308 nM in experiment [4].

On to `COc1cccc(CCNC(=O)C[C@H](O)[C@H](COCc2ccc(-c3ccsc3)cc2)NC(=O)c2c(F)cc(F)cc2F)c1`, for which the Ki in experiment [2] came to 1880 nM; in experiment [3], 221 nM; in experiment [4], 693 nM.

Turning to `CC(C)C[C@H](NC(=O)[C@H](C)NC(=O)C[C@H](O)[C@H](COCc1ccc(-c2ccc3c(c2)OCO3)cc1)NC(=O)[C@@H](NC(=O)c1ccccn1)C(C)C)C(N)=O`, the values for the Ki in experiment [2], in experiment [3] and in experiment [4] were 0.7 nM, 0.4 nM and 1.1 nM, respectively. The compound further had an inhibition at 5 µM in experiment [1] of 83%.

On to `CC(C)C[C@H](NC(=O)[C@H](C)NC(=O)C[C@H](O)[C@H](COCc1ccc(-c2ccsc2)cc1)NC(=O)[C@@H](NC(=O)c1ccccn1)C(C)C)C(N)=O`, for which the inhibition constant (Ki) was found to be 3.2 nM in experiment [2], 0.3 nM in experiment [3] and 1.1 nM in experiment [4]. Also, in experiment [1], the inhibition at 5 µM is 46%.

With `O=C(C[C@H](O)[C@H](COCc1ccc(-c2ccsc2)cc1)NC(=O)c1c(F)cc(F)cc1F)NC1CCCCC1`, the figures for the Ki in experiment [2], in experiment [3] and in experiment [4] were 4940 nM, 278 nM and 260 nM, respectively.

Regarding `CC(C)C[C@H](NC(=O)[C@H](C)NC(=O)C[C@H](O)[C@H](COCc1ccc(-c2ccccc2)cc1)NC(=O)[C@@H](NC(=O)c1ccccn1)C(C)C)C(N)=O`, the values for the Ki in experiment [2], in experiment [3] and in experiment [4] were 2.5 nM, 0.3 nM and 0.9 nM, respectively. This compound displayed an inhibition at 5 µM in experiment [1] of 70%.

In experiment [1], `COc1cccc(CCNC(=O)C[C@H](O)[C@H](COCc2ccc(Br)cc2)NC(=O)c2c(F)cc(F)cc2F)c1` yielded an inhibition at 5 µM of 29%.

For the compound `CC(C)C[C@H](NC(=O)[C@H](C)NC(=O)C[C@H](O)[C@H](COCc1cccc(-c2ccccc2)c1)NC(=O)[C@@H](NC(=O)c1ccccn1)C(C)C)C(N)=O`, the inhibition constant Ki worked out at 3.9 nM in experiment [2], 0.7 nM in experiment [3] and 4.4 nM in experiment [4].

Regarding `O=C(C[C@H](O)[C@H](COCc1ccc(-c2ccccc2)cc1)NC(=O)c1c(F)cc(F)cc1F)NC1CCCCC1`, the results for the Ki in experiment [2], in experiment [3] and in experiment [4] were > 3600 nM, 188 nM and 214 nM, respectively.

In the case of `CCCCNC(=O)C[C@H](O)[C@H](COCc1ccc(-c2ccccc2)cc1)NC(=O)[C@@H](NC(=O)c1ccccn1)C(C)C`, the Ki came out at 481 nM in experiment [2], 1.9 nM in experiment [3] and 16 nM in experiment [4].

On to `CC(C)C[C@H](NC(=O)[C@H](C)NC(=O)C[C@H](O)[C@H](COCc1ccc(-c2ccccc2)cc1)NC(=O)c1c(F)cc(F)cc1F)C(N)=O`, for which the Ki was 1730 nM in experiment [2], 5.9 nM in experiment [3] and 48 nM in experiment [4].

For the compound `CCCCNC(=O)C[C@H](O)[C@H](COCc1ccc(-c2ccsc2)cc1)NC(=O)[C@@H](NC(=O)c1ccccn1)C(C)C`, the Ki in experiment [2] worked out at 241 nM; in experiment [3] it was 1 nM; in experiment [4] it was 13 nM. In addition, the inhibition at 5 µM in experiment [1] came to 9%.

For the compound `CC(C)C[C@H](NC(=O)[C@H](C)NC(=O)C[C@H](O)[C@H](COCc1ccc(-c2ccsc2)cc1)NC(=O)c1c(F)cc(F)cc1F)C(N)=O`, the Ki in experiment [2] came out at 1440 nM; in experiment [3] it was 2.1 nM; in experiment [4], 55 nM.

Consider `CCCCNC(=O)C[C@H](O)[C@H](COCc1ccc(-c2ccc3c(c2)OCO3)cc1)NC(=O)[C@@H](NC(=O)c1ccccn1)C(C)C`, for which the inhibition constant Ki in experiment [2] was determined as 685 nM; in experiment [3] it was 2.7 nM; in experiment [4], 45 nM.

Take `CC(C)C[C@H](NC(=O)[C@H](C)NC(=O)C[C@H](O)[C@H](COCc1cccc(-c2ccsc2)c1)NC(=O)[C@@H](NC(=O)c1ccccn1)C(C)C)C(N)=O`: the inhibition constant (Ki) in experiment [2] is 1.6 nM; in experiment [3], 0.4 nM; in experiment [4], 1.9 nM. Moreover, the inhibition at 5 µM in experiment [1] was 65%.
